Measured values from ChEMBL document CHEMBL1240464, “Synthesis, structure and in vitro antibacterial activities of new hybrid disinfectants quaternary ammonium compounds: pyridinium and quinolinium stilbene benzenesulfonates” (2010).
≈ marks a conversion by molar mass, not a printed value. Calls of active or inactive are those of the source. No cut-off for these calls is given here.

How the values were obtained:
[1] = test system: Staphylococcus aureus; assay: Antibacterial activity against methicillin-resistant Staphylococcus aureus ATCC 43300 after 8 to 12 hrs by colorimetric microdilution broth technique; format: functional
In short: (§1)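 Broth microdilution with a colorimetric read-out. Bacteria were suspended in RPMI1640 with 1% Alamar Blue. Compound was dissolved in DMSO as a 25 mg/ml stock and added to the first row, then serially halved to a 128-fold final dilution. Plates were incubated at 37 °C for 8–12 h. MIC was the lowest concentration preventing the blue-to-red indicator change. Each assay was run at least three times.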

[2] = test system: Staphylococcus aureus; assay: Antibacterial activity against Staphylococcus aureus TISTR517 at up to 300 ug/ml after 8 to 12 hrs by colorimetric microdilution broth technique; format: functional, organism-based
In short: (§2)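 Broth microdilution in RPMI1640. Bacterial suspension in RPMI1640 is mixed with 1% Alamar Blue. Sample dissolved in DMSO at 25 mg/ml (stock) is added to the first row, then serially diluted two-fold down the plate to 128-fold. Plates are incubated at 37 °C for 8–12 h. MIC is the lowest concentration preventing the Alamar Blue change from blue to red. At least three repeats.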

[3] = test system: Pseudomonas aeruginosa; assay: Antibacterial activity against Pseudomonas aeruginosa at up to 300 ug/ml after 8 to 12 hrs by colorimetric microdilution broth technique; format: functional, organism-based; in short: as §2
[4] = test system: Salmonella typhi; assay: Antibacterial activity against Salmonella typhi at up to 300 ug/ml after 8 to 12 hrs by colorimetric microdilution broth technique; format: functional, organism-based; conditions: Salmonella enterica subsp. enterica serovar Typhi; in short: as §1
[5] = test system: Staphylococcus aureus; assay: Antibacterial activity against Staphylococcus aureus TISTR517 after 8 to 12 hrs by colorimetric microdilution broth technique; format: functional; in short: as §2
[6] = test system: Bacillus subtilis; assay: Antibacterial activity against Bacillus subtilis after 8 to 12 hrs by colorimetric microdilution broth technique; format: functional; in short: as §2
[7] = test system: Enterococcus faecalis; assay: Antibacterial activity against vancomycin-resistant Enterococcus faecalis ATCC 51299 after 8 to 12 hrs by colorimetric microdilution broth technique; format: functional; in short: as §1
[8] = test system: Enterococcus faecalis; assay: Antibacterial activity against Enterococcus faecalis TISTR459 after 8 to 12 hrs by colorimetric microdilution broth technique; format: functional; in short: as §1
[9] = test system: Pseudomonas aeruginosa; assay: Antibacterial activity against Pseudomonas aeruginosa after 8 to 12 hrs by colorimetric microdilution broth technique; format: functional; in short: as §2
[10] = test system: Salmonella typhi; assay: Antibacterial activity against Salmonella typhi after 8 to 12 hrs by colorimetric microdilution broth technique; format: functional, Salmonella enterica subsp. enterica serovar Typhi; conditions: Salmonella enterica; in short: as §1
[11] = test system: Shigella sonnei; assay: Antibacterial activity against Shigella sonnei after 8 to 12 hrs by colorimetric microdilution broth technique; format: functional; in short: as §2
[12] = test system: Bacillus subtilis; assay: Antibacterial activity against Bacillus subtilis at up to 300 ug/ml after 8 to 12 hrs by colorimetric microdilution broth technique; format: functional, organism-based; in short: as §2
[13] = test system: Enterococcus faecalis; assay: Antibacterial activity against Enterococcus faecalis TISTR459 at up to 300 ug/ml after 8 to 12 hrs by colorimetric microdilution broth technique; format: functional, organism-based; in short: as §2
[14] = test system: Shigella sonnei; assay: Antibacterial activity against Shigella sonnei at up to 300 ug/ml after 8 to 12 hrs by colorimetric microdilution broth technique; format: functional, organism-based; in short: as §2
[15] = test system: Enterococcus faecalis; assay: Antibacterial activity against vancomycin-resistant Enterococcus faecalis ATCC 51299 at up to 300 ug/ml after 8 to 12 hrs by colorimetric microdilution broth technique; format: functional, organism-based; in short: as §1

Row | Compound | MIC [1] [µg/mL] | MIC [5] [µg/mL] | MIC [6] [µg/mL] | MIC [7] [µg/mL] | MIC [8] [µg/mL] | MIC [9] [µg/mL] | MIC [10] [µg/mL] | MIC [11] [µg/mL] | further results
1 | CN(C)c1ccc(/C=C/c2cccc[n+]2C)cc1.O=S(=O)([O-])c1ccc(Br)cc1 | 75 |  |  |  |  |  |  |  | 
2 | CCOc1ccc(/C=C/c2ccc3ccccc3[n+]2C)cc1 |  |  |  |  |  |  |  |  | MIC [2]: inactive; MIC [3]: inactive; MIC [4]: inactive
3 | CN[C@H](CC(C)C)C(=O)N[C@H]1C(=O)N[C@@H](CC(N)=O)C(=O)N[C@H]2C(=O)N[C@H]3C(=O)N[C@H](C(=O)N[C@H](C(=O)O)c4cc(O)cc(O)c4-c4cc3ccc4O)[C@H](O)c3ccc(c(Cl)c3)Oc3cc2cc(c3O[C@@H]2O[C@H](CO)[C@@H](O)[C@H](O)[C@H]2O[C@H]2C[C@](C)(N)[C@H](O)[C@H](C)O2)Oc2ccc(cc2Cl)[C@H]1O [VANCOMYCIN] | < 2.34 | 9.37 (≈ 6.47 µM) | 2.34 (≈ 1.61 µM) | 2.34 (≈ 1.61 µM) | 9.38 (≈ 6.47 µM) | 2.34 (≈ 1.61 µM) | 2.34 (≈ 1.61 µM) | 2.34 (≈ 1.61 µM) | 
4 | CN(C)c1ccc(/C=C/c2cccc[n+]2C)cc1.Nc1ccc(S(=O)(=O)[O-])cc1 [listing 1 of 2 here] |  |  |  |  |  |  |  |  | MIC [2]: inactive; MIC [12]: inactive; MIC [13]: inactive; MIC [3]: inactive; MIC [4]: inactive; MIC [14]: inactive
5 | CN(C)c1ccc(/C=C/c2cccc[n+]2C)cc1.COc1ccc(S(=O)(=O)[O-])cc1 | 75 | 150 | 150 | 150 | 150 | 150 | 150 | 150 | 
6 | CN(C)c1ccc(/C=C/c2ccc3ccccc3[n+]2C)cc1.COc1ccc(S(=O)(=O)[O-])cc1 | 2.34 |  | 75 | 150 | 150 |  |  | 150 | 
7 | CCOc1ccc(/C=C/c2ccc3ccccc3[n+]2C)cc1.Cc1ccc(S(=O)(=O)[O-])cc1 | 2.34 |  | 9.37 | 37.5 | 37.5 |  |  | 150 | 
8 | CN(C)c1ccc(/C=C/c2ccc3ccccc3[n+]2C)cc1.Nc1ccc(S(=O)(=O)[O-])cc1 | 2.34 | 75 | 18.8 | 18.8 | 75 | 150 | 75 | 75 | 
9 | CN(C)c1ccc(/C=C/c2ccc3ccccc3[n+]2C)cc1.Cc1ccc(S(=O)(=O)[O-])cc1 | 2.34 | 2.34 | 2.34 | 2.34 | 2.34 | 300 | 300 | 2.34 | 
10 | CN(C)c1ccc(/C=C/c2cccc[n+]2C)cc1.Nc1ccc(S(=O)(=O)[O-])cc1 [listing 2 of 2 here] | 37.5 |  |  | 300 |  |  |  |  | 
11 | CN(C)c1ccc(/C=C/c2cccc[n+]2C)cc1.O=S(=O)([O-])c1ccc(Cl)cc1 | 37.5 |  | 300 | 150 |  | 300 | 300 |  | 
12 | CCOc1ccc(/C=C/c2cccc[n+]2C)cc1.O=S(=O)([O-])c1ccc(Cl)cc1 | 75 |  |  |  |  |  |  |  | 
13 | CCOc1ccc(/C=C/c2ccc3ccccc3[n+]2C)cc1.COc1ccc(S(=O)(=O)[O-])cc1 [listing 1 of 2 here] |  |  |  |  |  |  |  |  | MIC [2]: inactive; MIC [3]: inactive; MIC [4]: inactive
14 | CCOc1ccc(/C=C/c2ccc3ccccc3[n+]2C)cc1.COc1ccc(S(=O)(=O)[O-])cc1 [listing 2 of 2 here] | 2.34 |  | 18.8 | 18.8 | 75 |  |  | 150 | 
15 | CCOc1ccc(/C=C/c2cccc[n+]2C)cc1.COc1ccc(S(=O)(=O)[O-])cc1 |  |  |  |  |  |  |  |  | MIC [2]: inactive; MIC [12]: inactive; MIC [15]: inactive; MIC [13]: inactive; MIC [3]: inactive; MIC [4]: inactive; MIC [14]: inactive
16 | CN(C)c1ccc(/C=C/c2ccc3ccccc3[n+]2C)cc1.O=S(=O)([O-])c1ccc(Cl)cc1 | 2.34 | 2.34 | 2.34 | 2.34 | 2.34 | 300 | 300 | 2.34 | 
17 | CCOc1ccc(/C=C/c2cccc[n+]2C)cc1.Nc1ccc(S(=O)(=O)[O-])cc1 | 75 |  |  |  |  |  |  |  | 
18 | CCOc1ccc(/C=C/c2ccc3ccccc3[n+]2C)cc1.O=S(=O)([O-])c1ccc(Br)cc1 | 2.34 | 300 | 18.8 | 18.8 | 37.5 |  |  | 75 | 
